Measured values: ChEMBL document CHEMBL3580565, “Synthesis and Biological Evaluation of Cyclopentaquinoline Derivatives as Nonsteroidal Glucocorticoid Receptor Antagonists” (J Med Chem, 2015)
pIC50, pKi: −log10 of the molar value.

How the values were obtained:
Glucocorticoid receptor = target: T1, Glucocorticoid receptor (Homo sapiens, UniProt P04150); experiment: Antagonist activity at human glucocorticoid receptor transfected in CHOK1 cells assessed as inhibition of dexamethasone-induced receptor transcriptional activity after 6 hrs by luciferase reporter gene assay; assay type: cell-based, CHO-K1
T1 sequence (P04150 whole entry): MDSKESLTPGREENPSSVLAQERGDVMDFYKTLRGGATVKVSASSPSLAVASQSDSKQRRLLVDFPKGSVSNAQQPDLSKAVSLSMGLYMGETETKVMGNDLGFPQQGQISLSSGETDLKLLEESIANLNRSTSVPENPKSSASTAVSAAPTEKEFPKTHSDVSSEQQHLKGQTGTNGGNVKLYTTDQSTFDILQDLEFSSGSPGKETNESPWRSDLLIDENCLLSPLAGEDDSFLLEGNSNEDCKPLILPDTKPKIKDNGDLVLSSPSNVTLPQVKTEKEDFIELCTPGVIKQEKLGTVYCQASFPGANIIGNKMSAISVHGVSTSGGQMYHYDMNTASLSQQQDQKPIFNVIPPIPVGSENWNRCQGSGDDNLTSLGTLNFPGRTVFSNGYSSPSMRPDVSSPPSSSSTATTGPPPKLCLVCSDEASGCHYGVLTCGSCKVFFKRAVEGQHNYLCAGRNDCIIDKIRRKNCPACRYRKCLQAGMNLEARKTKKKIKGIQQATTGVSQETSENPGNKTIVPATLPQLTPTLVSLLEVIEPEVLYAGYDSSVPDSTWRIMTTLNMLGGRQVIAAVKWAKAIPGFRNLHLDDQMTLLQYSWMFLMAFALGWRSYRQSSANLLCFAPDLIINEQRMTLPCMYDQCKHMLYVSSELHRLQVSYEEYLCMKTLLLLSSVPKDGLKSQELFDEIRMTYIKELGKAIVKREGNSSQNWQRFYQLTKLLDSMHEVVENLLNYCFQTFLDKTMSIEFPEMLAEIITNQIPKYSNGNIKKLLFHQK

[1] = target: T2, Mineralocorticoid receptor (Homo sapiens, UniProt P08235); experiment: Displacement of [3H]-aldosterone from cytosolic fraction of human recombinant mineralocorticoid receptor by scintillation counting analysis
T2 sequence (P08235 whole entry): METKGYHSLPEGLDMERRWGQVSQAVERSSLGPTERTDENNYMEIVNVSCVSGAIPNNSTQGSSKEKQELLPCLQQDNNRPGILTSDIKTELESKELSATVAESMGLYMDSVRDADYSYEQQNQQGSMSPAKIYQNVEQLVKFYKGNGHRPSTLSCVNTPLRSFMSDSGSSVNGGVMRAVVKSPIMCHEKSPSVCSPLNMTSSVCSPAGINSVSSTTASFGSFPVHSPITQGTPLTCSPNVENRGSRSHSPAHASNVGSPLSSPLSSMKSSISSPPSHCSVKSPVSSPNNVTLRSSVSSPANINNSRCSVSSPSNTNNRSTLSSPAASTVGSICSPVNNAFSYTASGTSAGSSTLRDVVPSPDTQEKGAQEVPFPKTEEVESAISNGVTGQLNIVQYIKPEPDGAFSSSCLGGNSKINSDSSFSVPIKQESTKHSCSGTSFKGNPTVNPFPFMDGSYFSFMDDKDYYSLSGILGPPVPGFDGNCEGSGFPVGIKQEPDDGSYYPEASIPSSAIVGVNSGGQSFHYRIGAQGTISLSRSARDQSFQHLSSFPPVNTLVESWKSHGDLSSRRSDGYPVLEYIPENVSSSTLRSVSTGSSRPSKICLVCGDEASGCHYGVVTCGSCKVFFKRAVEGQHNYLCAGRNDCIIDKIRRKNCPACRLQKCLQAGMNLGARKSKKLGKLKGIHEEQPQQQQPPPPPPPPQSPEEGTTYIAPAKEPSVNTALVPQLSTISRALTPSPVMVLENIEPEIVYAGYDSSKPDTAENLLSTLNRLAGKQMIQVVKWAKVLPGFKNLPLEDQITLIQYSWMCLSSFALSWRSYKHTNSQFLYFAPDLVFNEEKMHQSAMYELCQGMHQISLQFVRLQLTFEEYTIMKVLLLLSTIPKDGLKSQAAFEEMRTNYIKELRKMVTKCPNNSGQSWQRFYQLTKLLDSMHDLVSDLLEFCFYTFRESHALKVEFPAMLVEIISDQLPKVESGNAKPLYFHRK

Estrogen receptor = Estrogen receptor (Homo sapiens, UniProt P03372); experiment: Displacement of fluormone ES2 from human recombinant estrogen receptor-alpha expressed in insect Sf9 cells after 120 mins by fluorescence polarization assay
How it was run: (§1)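 Assay run at Cerep. Fluorescence polarization with Fluormone ES2 tracer, using recombinant human ERα expressed in Sf9 cells and ERβ expressed in Hi5 cells.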

Estrogen receptor beta = Estrogen receptor beta (Homo sapiens, UniProt Q92731); experiment: Displacement of fluormone ES2 from human recombinant estrogen receptor-beta expressed in insect Hi5 cells after 120 mins by fluorescence polarization assay; set-up: species or system BTI-TN-5B1-4; how it was run: as §1
[2] = Cmax in Sprague-Dawley rat at 1 mg/kg, iv by LC/MS/MS analysis; assay type: ADME, organism-based; set-up: dose 1 mg/kg, route intravenous; conditions: in vivo
How it was run: (§2)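 Single intravenous dose to male Sprague–Dawley rats (n = 4). Jugular vein blood drawn at 0.05, 0.25, 0.5, 1, 2, 4, 8 and 24 h, heparin anticoagulant, plasma separated by centrifugation. Plasma drug level measured by LC/MS/MS.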

[3] = Cmax in Sprague-Dawley rat at 10 mg/kg, po by LC/MS/MS analysis; assay type: ADME, organism-based; set-up: dose 10 mg/kg, route oral; conditions: in vivo
How it was run: (§3)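 Male Sprague–Dawley rats dosed orally (n = 4). Jugular vein blood sampled at 0.25, 0.5, 1, 2, 4, 6 and 24 h into heparin, plasma obtained by centrifugation. Concentrations determined by LC/MS/MS.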

[4] = AUC (0 to infinity) in Sprague-Dawley rat at 1 mg/kg, iv by LC/MS/MS analysis; assay type: ADME, organism-based; set-up: dose 1 mg/kg, route intravenous, time infinity; conditions: in vivo; how it was run: as §2
[5] = AUC (0 to infinity) in Sprague-Dawley rat at 10 mg/kg, po by LC/MS/MS analysis; assay type: ADME, organism-based; set-up: dose 10 mg/kg, time infinity, route oral; conditions: in vivo; how it was run: as §3
[6] = Total clearance in Sprague-Dawley rat at 1 mg/kg, iv by LC/MS/MS analysis; assay type: ADME, organism-based; conditions: in vivo; how it was run: as §2
Plasma = experiment: Unbound plasma concentration in Sprague-Dawley rat at 30 mg/kg, po measured at 1 hr by LC/MS/MS analysis; assay type: ADME, organism-based; conditions: in vivo
How it was run: (§4)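 Male SD rats given 30 mg/kg orally (n = 3 per time point), killed at 1 and 3 h. Heparinized blood collected for plasma; brain rinsed in saline, weighed, homogenized in five volumes (w/v) saline. Plasma and brain levels by LC/MS/MS. Kp,uu,brain is the ratio of unbound brain to unbound plasma concentration.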

[7] = Unbound brain to plasma concentration ratio in Sprague-Dawley rat at 30 mg/kg, po measured at 1 hr by LC/MS/MS analysis; assay type: ADME, organism-based; conditions: brain and plasma, read-out: K(p,uu,brain); how it was run: as §4
Rattus norvegicus [8] = experiment: Antidepressant-like activity in Wistar rat assessed as decrease in immobility time at 10 mg/kg, po administered at 1, 5, 23.5 hrs prior to testing measured for 5 mins by forced swimming test relative to vehicle-treated control; assay type: functional; set-up: scale not given: the % may be the effect or the level left
Rattus norvegicus [9] = experiment: Antidepressant-like activity in Wistar rat assessed as decrease in immobility time at 30 mg/kg, po administered at 1, 5, 23.5 hrs prior to testing measured for 5 mins by forced swimming test relative to vehicle-treated control; assay type: functional; set-up: scale not given: the % may be the effect or the level left

Estrogen receptor beta, sequence (Q92731 whole entry): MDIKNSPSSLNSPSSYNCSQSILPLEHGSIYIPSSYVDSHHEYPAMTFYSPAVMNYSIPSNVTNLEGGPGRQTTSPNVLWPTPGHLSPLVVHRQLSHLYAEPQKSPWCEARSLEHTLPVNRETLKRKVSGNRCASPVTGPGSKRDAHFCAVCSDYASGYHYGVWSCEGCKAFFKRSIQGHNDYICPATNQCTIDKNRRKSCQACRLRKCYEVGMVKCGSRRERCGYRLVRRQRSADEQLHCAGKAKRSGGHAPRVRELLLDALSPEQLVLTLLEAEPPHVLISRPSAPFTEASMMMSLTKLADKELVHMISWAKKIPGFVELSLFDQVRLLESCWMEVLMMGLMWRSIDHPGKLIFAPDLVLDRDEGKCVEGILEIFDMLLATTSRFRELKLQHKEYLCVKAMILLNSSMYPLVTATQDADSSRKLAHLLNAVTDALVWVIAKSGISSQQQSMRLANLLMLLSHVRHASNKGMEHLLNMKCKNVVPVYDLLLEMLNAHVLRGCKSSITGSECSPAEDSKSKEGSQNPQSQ
Estrogen receptor, sequence (P03372 whole entry, looked up): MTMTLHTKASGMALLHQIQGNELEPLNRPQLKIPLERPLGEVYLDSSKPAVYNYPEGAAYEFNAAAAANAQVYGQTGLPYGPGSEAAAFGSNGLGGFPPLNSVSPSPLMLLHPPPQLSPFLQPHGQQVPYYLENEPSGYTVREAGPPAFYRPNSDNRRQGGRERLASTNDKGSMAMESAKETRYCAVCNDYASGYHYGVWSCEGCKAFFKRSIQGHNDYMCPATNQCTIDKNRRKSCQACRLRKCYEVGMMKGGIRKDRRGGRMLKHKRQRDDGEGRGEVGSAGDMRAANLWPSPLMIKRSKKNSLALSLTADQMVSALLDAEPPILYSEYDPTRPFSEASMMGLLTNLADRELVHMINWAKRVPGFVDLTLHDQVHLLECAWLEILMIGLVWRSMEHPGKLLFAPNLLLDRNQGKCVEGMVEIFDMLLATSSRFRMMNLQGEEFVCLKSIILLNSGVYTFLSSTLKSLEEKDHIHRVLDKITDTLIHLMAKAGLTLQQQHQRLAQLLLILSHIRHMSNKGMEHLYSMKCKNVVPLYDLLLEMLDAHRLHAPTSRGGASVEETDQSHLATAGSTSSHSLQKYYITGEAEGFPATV

SMILES: Cc1noc(C)c1-c1cc2c(c3c1CCC3)NC(C)(C)C(=O)C2(C)C
- pIC50 (Glucocorticoid receptor): 7.52
- pKi [1]: < 5.52
- pKi (Estrogen receptor): < 5.64
- pKi (Estrogen receptor beta): < 5.64
- Cmax [2]: 633 ng/mL
- Cmax [3]: 273 ng/mL
- AUC(0-inf) [4]: 460 ng·h/mL
- AUC(0-inf) [5]: 2720 ng·h/mL
- clearance [6]: 37.1 mL/min/kg
- Cp(f) (Plasma): 14.1 nM
- Kp uu at 1 h [7]: 1.8
- Activity (Rattus norvegicus [8]): 89.1%
- Activity (Rattus norvegicus [9]): 75.9%
